Measurements as given in ChEMBL document CHEMBL3596113, “Callyaerins from the Marine Sponge Callyspongia aerizusa: Cyclic Peptides with Antitubercular Activity” (J Nat Prod, 2015).
Converted amounts (≈) assume the structure as drawn.

Key:
[1] = test system: Mycobacterium tuberculosis; test: Antitubercular activity against Mycobacterium tuberculosis after 6 days by resazurin dye reduction method; assay type: functional; details: 144 h; for MIC: read-out: MIC100
Procedure, shortened: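 M. tuberculosis grown aerobically at 37 °C in Middlebrook 7H9 with 0.5% glycerol, 0.05% Tyloxapol, 10% ADS enrichment; log-phase cultures (OD600 ~1) seeded at 1 × 10^5 cells/well, exposed to test substances 6 days. Resazurin added ~8 h, then formalin fixation (5% final); fluorescence ex 540/em 590 nm. Growth relative to rifampicin (0%) and DMSO (100%) controls; MIC90 = 90% growth inhibition.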

THP-1 = test: (§1) Cytotoxicity against human THP1 cells assessed as cell growth inhibition after 48 hrs by resazurin dye reduction method; assay type: cell-based; details: Homo sapiens, THP-1, 48 h
Procedure, shortened: (§2)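 THP-1 human monocytic cells were grown in RPMI 1640 with 10% FBS, and MRC-5 fetal lung fibroblasts in DMEM with 10% FBS, at 37 °C in humidified 5% CO2. About 5 × 10^4 cells per well were exposed to compounds for 48 h, then to resazurin for about 3 h more. Fluorescence was read at ex 540/em 590 nm. Growth was set against uninoculated (0%) and untreated (100%) controls, and IC50 was taken as the concentration giving 50% growth inhibition.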

MRC5 = test: (§3) Cytotoxicity against human MRC5 cells assessed as cell growth inhibition after 48 hrs by resazurin dye reduction method; assay type: cell-based; details: Homo sapiens, MRC5, 48 h; procedure, shortened: as §2
[2] = as §1; assay type: cell-based, THP-1; details: human, THP-1 cells; procedure, shortened: as §2
[3] = as §3; assay type: cell-based; details: human, MRC5 cells; procedure, shortened: as §2

CC(C)C[C@H](NC(=O)[C@@H]1CCCN1C(=O)/C1=C/N[C@@H](CC(C)C)C(=O)N2CCC[C@H]2C(=O)N[C@@H](Cc2ccccc2)C(=O)N[C@@H](Cc2ccccc2)C(=O)N2CCC[C@H]2C(=O)N2CCC[C@H]2C(=O)N[C@@H](C(C)C)C(=O)N1)C(=O)N[C@@H](Cc1ccccc1)C(=O)NCC(N)=O
MIC90 [1]: > 100 µM | IC50 (THP-1): > 10 µM | IC50 (MRC5): > 10 µM

CC[C@H](C)[C@H](NC(=O)[C@@H](NC(=O)[C@@H]1CCCN1C(=O)/C1=C/N[C@@H](Cc2ccccc2)C(=O)N2CCC[C@H]2C(=O)N[C@@H](CC(C)C)C(=O)N[C@@H](Cc2ccccc2)C(=O)N2CCC[C@H]2C(=O)N2CCC[C@H]2C(=O)N[C@@H](C(C)C)C(=O)N1)[C@@H](C)CC)C(=O)NCC(N)=O
MIC90 [1]: > 100 µM | IC50 (THP-1): > 10 µM | IC50 (MRC5): > 10 µM

CC[C@H](C)[C@H](NC(=O)[C@H](Cc1ccccc1)NC(=O)[C@@H]1CCCN1C(=O)/C1=C/N[C@@H](Cc2ccccc2)C(=O)N2CCC[C@H]2C(=O)N[C@@H](Cc2ccccc2)C(=O)NCC(=O)N[C@@H](CC(C)C)C(=O)N2CCC[C@H]2C(=O)N2CCC[C@H]2C(=O)N[C@@H](Cc2ccccc2)C(=O)N1)C(=O)N[C@@H](CC(=O)O)C(=O)O
MIC90 [1]: > 100 µM | IC50 (THP-1): > 10 µM | IC50 (MRC5): > 10 µM

CC[C@H](C)[C@H](NC(=O)[C@H](Cc1ccccc1)NC(=O)[C@H](CC(C)C)NC(=O)[C@@H]1CCCN1C(=O)/C1=C\N[C@@H](C(C)C)C(=O)N2CCC[C@H]2C(=O)N[C@@H](C(C)C)C(=O)N[C@@H](Cc2ccccc2)C(=O)N2CCC[C@H]2C(=O)N1)C(=O)O [CALLYAERIN F]
MIC90 [1]: 50 µM (≈ 54.8 µg/mL) | IC50 (THP-1): > 10 µM | IC50 (MRC5): > 10 µM

COC1NC(=O)N/C1=C\[C@@H]1N/C=C(/C(=O)N2CCC[C@H]2C(=O)N[C@@H](CC(C)C)C(=O)N[C@@H](Cc2ccccc2)C(=O)NCC(N)=O)NC(=O)[C@H](C(C)C)NC(=O)[C@@H]2CCCN2C(=O)[C@@H]2CCCN2C(=O)[C@H](CC(C)C)NC(=O)[C@H](CC(C)C)NC(=O)[C@@H]2C[C@@H](O)CN2C1=O (stereo partly drawn)
MIC90 [1]: > 100 µM | IC50 (THP-1): > 10 µM | IC50 (MRC5): > 10 µM

CC[C@H](C)[C@@H]1NC(=O)[C@H](CCC(=O)O)NC(=O)[C@@H]2C[C@@H](O)CN2C(=O)[C@H]([C@@H](C)CC)N/C=C(/C(=O)N2CCC[C@H]2C(=O)N[C@@H](CC(C)C)C(=O)N[C@@H](Cc2ccccc2)C(N)=O)NC(=O)[C@H](CC(C)C)NC(=O)[C@@H]2CCCN2C(=O)[C@@H]2CCCN2C(=O)[C@H](C(C)C)NC1=O
MIC90 [1]: > 100 µM | IC50 (THP-1): > 10 µM | IC50 (MRC5): > 10 µM

CC[C@H](C)[C@H](NC(=O)[C@@H](NC(=O)[C@@H]1CCCN1C(=O)/C1=C/N[C@@H](CC(C)C)C(=O)N2CCC[C@H]2C(=O)N[C@@H](Cc2ccccc2)C(=O)N[C@@H](Cc2ccccc2)C(=O)N2CCC[C@H]2C(=O)N2CCC[C@H]2C(=O)N[C@@H](C(C)C)C(=O)N1)[C@@H](C)CC)C(=O)NCC(=O)O [CALLYAERIN E]
MIC90 [1]: 100 µM (≈ 126 µg/mL) | IC50 (THP-1): > 10 µM | IC50 (MRC5): > 10 µM

CC[C@@H](C)[C@@H]1NC(=O)[C@H](C(C)C)NC(=O)[C@@H]2C[C@@H](O)CN2C(=O)[C@H]([C@@H](C)CC)N/C=C(\C(=O)N2CCC[C@H]2C(=O)N[C@H](C(=O)N[C@@H](Cc2ccccc2)C(=O)NCC(N)=O)[C@@H](C)CC)NC(=O)[C@H](CC(C)C)NC(=O)[C@@H]2CCCN2C(=O)[C@@H]2CCCN2C(=O)[C@H](CC(C)C)NC1=O [CALLYAERIN A]
MIC90 [1]: 2 µM (≈ 2.72 µg/mL) | MIC [1]: 6 µM (≈ 8.15 µg/mL) | IC90 at 48 h [2]: 50 µM | IC50 (THP-1): 30 µM | IC90 at 48 h [3]: 40 µM | IC50 (MRC5): 20 µM

NNC(=O)c1ccncc1 [ISONIAZID]
MIC90 [1]: 0.625 µM (≈ 0.0857 µg/mL) | MIC [1]: 1.25 µM (≈ 0.171 µg/mL)

CC[C@@H](CO)NCCN[C@@H](CC)CO [ETHAMBUTOL]
MIC90 [1]: 1.25 µM (≈ 0.255 µg/mL) | MIC [1]: 5 µM (≈ 1.02 µg/mL)

CO[C@H]1/C=C/O[C@@]2(C)Oc3c(C)c(O)c4c(O)c(c(/C=N/N5CCN(C)CC5)c(O)c4c3C2=O)NC(=O)/C(C)=C\C=C\[C@H](C)[C@H](O)[C@@H](C)[C@@H](O)[C@@H](C)[C@H](OC(C)=O)[C@@H]1C [RIFAMPIN]
MIC90 [1]: < 0.1 µM | MIC [1]: 0.5 µM (≈ 0.411 µg/mL) | IC90 at 48 h [2]: > 100 µM | IC50 (THP-1): > 100 µM | IC90 at 48 h [3]: > 100 µM | IC50 (MRC5): > 100 µM

CC[C@@H](C)[C@@H]1NC(=O)[C@H]([C@@H](C)CC)NC(=O)[C@@H]2C[C@@H](O)CN2C(=O)[C@H]([C@H](C)CC)N/C=C(\C(=O)N2CCC[C@H]2C(=O)N[C@H](C(=O)N[C@H](C(=O)O)[C@@H](C)CC)[C@@H](C)CC)NC(=O)[C@H](CC(C)C)NC(=O)[C@@H]2CCCN2C(=O)[C@@H]2CCCN2C(=O)[C@H](CC(C)C)NC1=O [CALLYAERIN B]
MIC90 [1]: 5 µM (≈ 6.41 µg/mL) | MIC [1]: 10 µM (≈ 12.8 µg/mL) | IC90 at 48 h [2]: 30 µM | IC50 (THP-1): 5 µM | IC90 at 48 h [3]: 6 µM | IC50 (MRC5): 2 µM
